Screening results as filed in PubChem.
The list is not random: actives were taken first. Their share in the collection is about 2.4%.
APOBEC3A inh – blocks human APOBEC3A ssDNA deamination. hit rate 0.41% among 330,000. recombinant A3A, FAM/TAMRA ssDNA deamination fluorescence. P31941. inhibition, % at 20 µM;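 active = at least 40% inhibition at 20 µM here, with at most 30% in a related deaminase screen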;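 note: plate controls were A3A with DMSO for no effect and wells lacking A3A enzyme for full effect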
UBC9 SUMO inh – blocks human SUMOylation mediated by UBC9. P63279. HTRF SUMOylation assay, SAE1/SAE2 + UBC9, in vitro. inhibition, % at 35 µM. hit rate 0.36% among 290,000. AID 2006; in the data active = inhibition above about 50%, passing the limit was not always enough
PfG6PD inh – PfG6PD (Plasmodium falciparum) enzyme inhibition. inhibition, % at 20 µM. AID 504690. hit rate 0.78% among 350,000. PfGluPho enzyme, NADPH resazurin-diaphorase fluorescence;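 active = inhibition reaching at least a set limit at 20 µM in the primary screen, cut at about 59% in these data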;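 note: 0% = DMSO wells with substrate and 100% = DMSO wells lacking glucose-6-phosphate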
HKDC1 inhibitor – blocks human hexokinase HKDC1 activity | Q2TB90 | recombinant HKDC1, G6PDH/diaphorase resazurin coupled fluorescence | inhibition, % at 20 µM | hit rate 0.16% among 340,000 | AID 493160;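 active = inhibition above about 35% when tested at 20 µM, limit read from the data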;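 note: plate controls were DMSO wells with enzyme for no effect and DMSO wells lacking enzyme for full effect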
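Incubation: 90 min at room temperature in dark / Material: recombinant HKDC1 (HK5) hexokinase enzyme, produced in-house / Quantity: enzyme 5 µg/mL final / Compound: one dose of 20 µM, 1% DMSO / Reagent: glucose and ATP substrates / Buffer or medium: Tris pH 8.0 buffer with MgCl2, Tween-20, BSA, BME / Technique: resorufin fluorescence at 613 nm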
PfM18AAP inh-1 – blocks P. falciparum M18 aspartyl aminopeptidase | hit rate 1.2% among 290,000 | recombinant PfM18AAP, H-Glu-NHMec fluorogenic cleavage | inhibition, % at 7.35 µM;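 active = inhibition above the campaign mean inhibition over all tested compounds plus 3 SD, cut at about 28% in these data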;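 note: 0% = plate median of test compound wells and 100% = 2 mM ZnCl2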
A3G deaminase – blocks human APOBEC3G single-stranded DNA deamination; Q9HC16; recombinant A3G, ssDNA deamination FAM/TAMRA fluorescence; inhibition, % at 20 µM; hit rate 0.28% among 330,000; AID 493012;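 active = inhibition of at least 40% at 20 µM, with no more than 30% in the related APOBEC3A deaminase screen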;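 note: plate controls were DMSO wells with A3G for no effect and wells lacking A3G enzyme for full effect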
Target sequence (Q9HC16 whole entry, looked up): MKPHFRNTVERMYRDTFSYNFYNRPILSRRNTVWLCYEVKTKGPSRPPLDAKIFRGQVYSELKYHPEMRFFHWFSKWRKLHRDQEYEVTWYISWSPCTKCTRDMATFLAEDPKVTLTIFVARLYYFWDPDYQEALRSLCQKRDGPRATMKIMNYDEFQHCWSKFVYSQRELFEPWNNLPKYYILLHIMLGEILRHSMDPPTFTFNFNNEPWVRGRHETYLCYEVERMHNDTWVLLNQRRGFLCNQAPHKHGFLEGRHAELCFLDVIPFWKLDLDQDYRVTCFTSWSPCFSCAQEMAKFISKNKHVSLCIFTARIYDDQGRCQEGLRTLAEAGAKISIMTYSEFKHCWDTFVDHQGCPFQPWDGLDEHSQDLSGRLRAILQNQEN
PfM18AAP inh-2 – confirmation of Plasmodium falciparum M18 aspartyl aminopeptidase inhibitors; shares compounds with PfM18AAP inh-1; recombinant PfM18AAP, H-Glu-NHMec fluorogenic cleavage; inhibition, % at 7.35 µM; hit rate 28% among 2,400; AID 2170;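 active = mean inhibition over replicate wells above the hit cutoff set for the earlier primary screen, cut at about 29% in these data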;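 note: 0% = median of test compound wells and 100% = 2 mM ZnCl2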
CTSL1 counter – Cathepsin L (human) inhibition, confirmation | AID 2178 | 2,400 tested, under 10 active | shares compounds with PfM18AAP inh-1 | inhibition, % at 5.96 µM | purified cathepsin L1, Z-Leu-Arg-MCA fluorescence;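 active = average inhibition across replicates above the hit cutoff set in the earlier primary screen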;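 note: 0% = median of test compound wells and 100% = Z-Phe-Ala-diazomethylketone 1 µM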
Target sequence (P07711 whole entry, looked up): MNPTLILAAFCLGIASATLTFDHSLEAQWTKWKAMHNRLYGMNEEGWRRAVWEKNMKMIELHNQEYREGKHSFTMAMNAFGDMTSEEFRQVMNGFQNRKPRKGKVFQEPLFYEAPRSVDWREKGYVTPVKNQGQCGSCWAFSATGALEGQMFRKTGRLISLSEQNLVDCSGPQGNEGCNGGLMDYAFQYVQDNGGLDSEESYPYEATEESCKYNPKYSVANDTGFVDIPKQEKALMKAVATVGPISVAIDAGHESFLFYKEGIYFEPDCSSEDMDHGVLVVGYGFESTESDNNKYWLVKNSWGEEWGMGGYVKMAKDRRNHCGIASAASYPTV
The depositor's hits bear a star; / = no result shown.

SMILES	APOBEC3A inh	UBC9 SUMO inh	PfG6PD inh	HKDC1 inhibitor	PfM18AAP inh-1	A3G deaminase	PfM18AAP inh-2	CTSL1 counter
NNC(=O)c1cc(O)c(O)c(O)c1	-3.8	31.4	57.9	13.8	65.4*	1.3	44.3*	-4.0
CCc1ccc(N2CC(C(=O)Nc3ccc(S(=O)(=O)N4CCCCC4)cc3)CC2=O)cc1 (stereo not given)	9.5	3.3	-12.3	-3.5	-12.2	-7.0	/	/
O=C(Nc1ccc(Cl)cc1)Nn1cnc2ccccc2c1=O	-1.8	-1.4	-9.6	-1.7	-3.9	-7.8	/	/
O=[N+]([O-])c1ccc(N/N=C/c2cccc(O)c2O)c(S(=O)(=O)N2CCOCC2)c1	5.2	50.9*	-12.0	3.3	41.8*	2.6	38.2*	0.3
N#CC1=C(N)NC(=S)C(C(N)=O)C1c1ccccc1F (stereo not given)	3.0	16.4	30.2	16.5	46.5*	38.2	29.7*	-3.3
Cc1onc(-c2c(Cl)cccc2Cl)c1C(=O)Nn1cnnc1	-3.8	32.0	8.8	-7.2	44.7*	-7.9	37.4*	1.9
Oc1cccc(/C=N/N2CCCCC2)c1O	-2.2	-0.7	-12.7	8.5	44.7*	-3.6	21.5	-3.1
Cc1ccc(-n2[nH]c3c4c(ccc3c2=O)C(=O)c2ccccc2C4=O)cc1	-2.0	-23.1	-2.1	-7.0	-6.8	-5.5	/	/
COc1cc2ccc(=O)oc2c(O)c1OCC=C(C)C	-4.2	5.3	-11.5	7.6	40.1*	-2.2	-37.7	1.7
CN(C)C(=S)Nc1nc2ccccc2s1	/	30.3	50.0	-5.9	46.4*	/	-15.0	5.2
Cc1c(N(C)C(=O)C23CC4CC(CC(C4)C2)C3)c(=O)n(-c2ccccc2)n1C	-0.4	-4.7	-18.1	-2.5	1.1	-3.9	/	/
O=c1cc(CN2CCN(c3ccccc3O)CC2)nc2sccn12	9.5	23.1	10.3	1.3	35.0*	-4.4	-12.7	-0.6
O=C(O)c1cc(S(=O)(=O)NC23CC4CC(CC(C4)C2)C3)ccc1Cl	1.8	11.7	-0.5	-1.3	-12.2	-5.9	/	/
CCOc1ccc(NC(=O)c2sc3nc(N4CCOCC4)c4c(c3c2N)CCCC4)cc1	-5.3	4.6	42.1	1.0	42.9*	-4.0	15.3	4.6
Cc1ccc(NC(=O)Nn2cnnc2)cc1	0.2	22.7	-7.1	-8.0	44.5*	-3.7	36.8*	0.6
O=C(CSc1cccc[n+]1[O-])N1CCCc2ccccc21	2.7	-3.9	1.4	-3.3	-1.5	-2.5	/	/
COc1ccc(C2C(Oc3ccccc3)C(=O)N2c2cc(C)ccc2C)cc1OC (stereo not given)	-2.3	-12.7	28.8	5.7	-4.4	-5.1	/	/
COc1ccc(N2C(N)=C(C#N)C(c3ccsc3)C3=C2CCCC3=O)c(OC)c1 (stereo not given)	0.7	28.8	18.6	-4.7	35.2*	4.4	-33.1	-4.3
COc1cc(OC)c2c(c1O)OC(c1ccccc1)CC2=O (stereo not given)	4.8	13.0	27.3	-0.7	48.9*	6.2	-0.3	4.0
O=C(O)CCC(=O)Nc1sc2c(c1C(=O)Nc1ccccc1)CCCCC2	-1.7	33.9	18.9	-7.3	36.8*	5.0	-19.1	-1.7
O=C(c1cccn2c(=O)c3cc(Cl)ccc3nc12)N1CCN(Cc2ccc3c(c2)OCO3)CC1	-5.6	24.1	-5.3	-4.2	4.7	-5.8	/	/
Cc1ccc(C(=O)OCC(=O)N2CCCc3ccccc32)cc1C	-2.2	/	-18.8	2.6	/	-11.9	/	/
CC(=O)C1=C(C)NC(SCc2cccc([N+](=O)[O-])c2)=C(C#N)C1c1ccco1 (stereo not given)	3.8	-10.6	6.5	2.6	32.2*	-5.3	-18.1	-0.4
COc1cccc(/C=N/Nc2nnc(C)n2N)c1O	-2.2	4.0	24.0	-6.0	38.9*	-5.3	-7.8	-0.2
COc1cc(NC(=O)Nc2cc(C)on2)cc(OC)c1OC	0.2	-0.4	18.9	-0.4	-0.3	-3.9	/	/
SMILES	APOBEC3A inh	UBC9 SUMO inh	PfG6PD inh	HKDC1 inhibitor	PfM18AAP inh-1	A3G deaminase	PfM18AAP inh-2	CTSL1 counter
CCOC(=O)Cc1csc(NC(=O)CSc2nnc(-c3ccc(NS(=O)(=O)CC)cc3)o2)n1	1.0	/	-9.0	8.1	39.4*	-3.8	-13.2	3.7
Cc1[nH]c2ccccc2c1/C=C/c1cc[n+](C)cc1	/	3.8	5.7	-1.1	2.0	/	/	/
CCCOc1ccc(/C=c2\sc3ncnn3c2=O)cc1	-1.5	10.9	-4.7	2.0	73.1*	-3.7	38.9*	2.9
CCOC(=O)c1cccc(NC(=O)CSc2nnc(COc3ccccc3)n2CC)c1	-4.3	-1.2	-10.0	14.8	8.2	-9.0	/	/
Cc1nc(-c2ccc(O)c(O)c2)cs1	5.0	-2.8	28.3	4.2	94.0*	1.4	86.8*	-11.6
CN1CCCC1CCNC1C2CC3CC(C2)CC1C3 (stereo not given)	0.7	13.4	-11.2	-11.3	-1.2	-3.5	/	/
O=[N+]([O-])c1ccc(COc2cccc3cccnc23)cc1	-0.4	16.3	31.2	0.9	-9.7	0.2	/	/
O=c1cc(-c2ccccc2F)nc(-c2ccccc2F)o1	-1.4	-2.8	-5.0	2.1	-0.4	-3.0	/	/
COc1ccc(Cl)cc1NC(=O)Nn1cnnc1	2.6	5.5	-7.7	-2.3	81.1*	-0.4	73.5*	2.2
CCOc1cc(C(=O)NC(=S)Nn2cnnc2)cc(OCC)c1OCC	-5.1	13.1	3.2	-2.4	75.3*	-8.5	75.3*	-2.4
COc1ccc(/C(C)=N/Nc2nc(C)cc(-c3ccccc3)n2)cc1	-2.0	/	6.0	-1.7	/	-2.9	/	/
CCNC(=S)NNC(=O)CSc1nc2ccccc2[nH]1	-7.3	-0.1	-3.3	0.7	18.4	5.5	/	/
CC1CCc2c(sc(NC(=O)CCC(=O)O)c2C(=O)NC2CC2)C1 (stereo not given)	1.8	20.5	58.5	-8.1	41.0*	25.5	-1.4	-4.9
COC1=CC(=O)c2ccccc2C1=O	0.1	/	-94.5	3.2	/	-5.6	/	/
CCc1cc2c(=O)oc(-c3ccccc3F)nc2s1	1.3	4.5	13.8	4.9	9.6	-2.7	/	/
COc1ccc(CCNC(=O)C2CCN(S(=O)(=O)c3ccc(-n4cnnn4)cc3)CC2)cc1OC	2.2	9.4	-4.0	-0.6	-4.8	-0.7	/	/
O=C(CSc1ncn[nH]1)Nc1ccc([N+](=O)[O-])cc1Br	-2.2	-5.6	-11.4	6.0	66.6*	-4.0	78.7*	-2.2
CCOC(=O)Cc1csc(NC(=O)CSc2nnc(-c3ccncc3)o2)n1	-1.6	7.4	-8.1	-11.8	21.3	-6.9	/	/
